We go through three compounds from ChEMBL document CHEMBL2157972, “Selenophene-containing inhibitors of type IIA bacterial topoisomerases” (J Med Chem, 2011).

In brackets after ≈: the same amount, converted by molar mass.

Series [1] relates to Staphylococcus aureus. Kind of series: Antibacterial activity against fluoroquinolone resistant Staphylococcus aureus 4-FQR3M BSA643 expressing GyrA Ser84Leu mutant and GrlA Ser80Tyr and Glu84Gly mutant. The class given is functional. Summed up: (§1)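 Read-out is the minimum inhibitory concentration (MIC), reported in μg/mL, from standard antimicrobial susceptibility testing.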

A short description of series [2]: Inhibition of Staphylococcus aureus topoisomerase 4 by decatenation assay. Summed up: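 Enzyme activity was measured by topoisomerase IV decatenation using S. aureus enzyme. Inhibition is reported as a concentration in μM.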
Series [3] concerns the target T1, Voltage-gated inwardly rectifying potassium channel KCNH2 (Homo sapiens, UniProt Q12809). Kind of series: Inhibition of human ERG expressed in mammalian cells by patch clamp method. The class given is cell-based.
Series [4] concerns Staphylococcus aureus. Kind of series: Antibacterial activity against fluoroquinolone resistant Staphylococcus aureus 3-FQR3M ATCC 700699 expressing GyrA Ser84Leu mutant and Glu409Lys mutant and GrlA Ser80Phe mutant. The class given is functional. Summed up:
as §1

The nature of series [5]: Cytotoxicity against […] CHO cell line after 72 hrs. It is filed as cell-based, Cricetulus griseus. The note with it: chinese hamster, CHO cells.
A short description of series [6]: Cytotoxicity against human Hep2 cell line after 72 hrs. The class given is cell-based. The conditions noted are these: HEp-2 cells. Summed up:
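Human laryngeal epidermoid carcinoma Hep2 cells were exposed for 72 h.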

Series [7] deals with Staphylococcus aureus. The series is described as follows: Antibacterial activity against fluoroquinolone resistant Staphylococcus aureus 2-FQR2M NY2746 expressing GyrA Ser84Leu mutant and GrlA Ser80Phe mutant. It is filed as functional. Summed up: as §1
The nature of series [8]: Cytotoxicity against human HepG2 cell line after 72 hrs. The class given is cell-based. The conditions noted are these: HepG2 cells.
Series [9] deals with Staphylococcus aureus. Kind of series: Antibacterial activity against fluoroquinolone resistant Staphylococcus aureus 1-FQR2M BK2384 expressing GyrA Ser84Leu mutant and GrlA Ser80Phe mutant. It is filed as functional. The method in brief: as §1
Series [10] deals with Staphylococcus aureus. The series is described as follows: Antibacterial activity against methicillin-sensitive Staphylococcus aureus ATCC 29213. It is filed as functional. Summed up: as §1
The next series addresses hERG (KCNH2) (Homo sapiens, UniProt Q12809). The series is described as follows: Inhibition of human ERG expressed in mammalian cells at 10 uM by patch clamp method. The class given is cell-based. The conditions noted are these: mammalian cells that express hERG. (In general: The patch-clamp technique gives a direct electrical read-out from membranes.)
The test system of series [11] is Staphylococcus aureus. Kind of series: Antibacterial activity against fluoroquinolone resistant Staphylococcus aureus 5-FQR4M BSA678 expressing GyrA Ser84Leu and Ser85Pro mutant and GrlA Ser80Phe and Glu84Lys mutant. The class given is functional. Summed up: as §1
A further series deals with DNA gyrase (Staphylococcus aureus, UniProt P0A0K8+P20831). Kind of series: Inhibition of Staphylococcus aureus DNA gyrase by supercoiling assay. It is filed as protein-complex assay.
Series [12] concerns Staphylococcus aureus. The series is described as follows: Antibacterial activity against methicillin-resistant Staphylococcus aureus ATCC 700699. It is filed as functional. Summed up:
as §1

Series [13] is described as follows: Cytotoxicity against human HeLa cell line after 72 hrs. It is filed as cell-based. The note with it: HeLa cells.
In series [14] the test system is Staphylococcus aureus. Kind of series: Antimicrobial activity against fluoroquinolone resistant Staphylococcus aureus. The class given is functional. Summed up: as §1
Series [15] concerns Staphylococcus aureus. Kind of series: Antimicrobial activity against fluoroquinolone sensitive Staphylococcus aureus. It is filed as functional. The method in brief: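 Standard susceptibility testing. The read-out is the minimum inhibitory concentration, reported in μg/mL.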
For series [16], the target named is T1, Voltage-gated inwardly rectifying potassium channel KCNH2.

In the case of `COc1ccc2nccc([C@@H](O)CC[C@@H]3CCN(CCSc4ccco4)C[C@@H]3C(=O)O)c2c1` (mixture of isomers), the MIC was determined as 4 µg/mL against Staphylococcus aureus [1]; 2 µg/mL with Staphylococcus aureus [4]; 2 µg/mL against Staphylococcus aureus [7]; 4 µg/mL against Staphylococcus aureus [9]; 2 µg/mL against Staphylococcus aureus [10]; 8 µg/mL with Staphylococcus aureus [11]. The MIC against Staphylococcus aureus [12] is 2 µg/mL. For the same compound, the IC50 in series [2] was > 100 µM; in series [3], < 30 µM; against DNA gyrase, 4.7 µM. Besides, the CC50 at 72 h in series [5], in series [6], in [8] and in series [13] was > 100 µM in each case. Also, testing at 10 µM against hERG (KCNH2) gave an inhibition of 27%.
For the compound `COc1ccc2ncc(F)c([C@@H](O)CC[C@@H]3CCN(CCSc4cccs4)C[C@@H]3C(=O)O)c2c1`, the MIC90 was 0.5 µg/mL (≈ 0.991 µM) in the series with Staphylococcus aureus [14] and 1 µg/mL (≈ 1.98 µM) in the series with Staphylococcus aureus [15]. For the same compound, inhibition in [16] was half-maximal at 124 µM (IC50).
For the compound `COc1ccc2nccc([C@H](O)CC[C@@H]3CCN(CCSc4ccco4)C[C@@H]3C(=O)O)c2c1` (mixture of isomers), the MIC was 16 µg/mL against Staphylococcus aureus [1]; 4 µg/mL in the series on Staphylococcus aureus [4]; 8 µg/mL with Staphylococcus aureus [7]; 8 µg/mL in the series with Staphylococcus aureus [9]; 4 µg/mL in the series on Staphylococcus aureus [10]; 32 µg/mL against Staphylococcus aureus [11]. In the series on Staphylococcus aureus [12], this compound had an MIC of 4 µg/mL. In addition, the IC50 in series [2] was > 100 µM; at DNA gyrase, 10.2 µM. For the same compound, the CC50 at 72 h in series [5], in series [6], in series [8] and in series [13] was > 100 µM in each case. The same compound displayed an inhibition at 10 µM against hERG (KCNH2) of 14%.

What is called MIC is the least concentration at which growth counts as inhibited. The low end stands for greater potency, the high end for weaker potency. As usually defined, the IC50 is the midpoint of a concentration-inhibition curve. For orientation: CC50 means the concentration at which the toxic effect on the cells reaches its halfway point. Low values mean harm at low concentration, high ones better tolerance by the cells. As usually defined, the inhibition is the percentage by which the read-out fell short of the control. Low readings indicate a weak effect, high ones a strong effect. In general, MIC90 refers to an inhibitory concentration at the 90% level, which refers to growth in some studies and to a panel of isolates in others. Low readings indicate greater potency, high ones weaker potency.
